In ChEMBL document CHEMBL5678818, “Discovery of potent SOS1 inhibitors that block RAS activation via disruption of the RAS-SOS1 interaction” (Proc Natl Acad Sci U S A, 2019):
Calls of active or inactive are those of the source. No cut-off for these calls is given here.

Legend:
[1] = target: Son of sevenless homolog 2 (Homo sapiens, UniProt Q07890); assay: Inhibition of N-terminal His10-tagged wild-type recombinant human SOS2 catalytic domain (564 to 1043 residues) expressed in Escherichia coli assessed as reduction in KRAS G12C mutant activation preincubated for 10 mins with KRAS followed by SOS2 addition measured after 30 mins in presence of EDA-GTP-DY-647P1 by HTRF analysis
Calu-1 [2] = assay: Antiproliferative activity against human Calu-1 cells assessed as inhibition of cell viability incubated for 72 hrs by Cell Titer Glo assay; assay type: functional, cell-based; conditions: Calu-1, 72 h
[3] = target: T1, Guanine nucleotide exchange factor DBS (Homo sapiens, UniProt O15068); assay: Inhibition of human DBS assessed as reduction in CDC42 activation preincubated for 1 min with CDC42 followed by DBS addition measured after 20 mins in presence of EDA-GTP-DY-647P1 by HTRF analysis
T1 sequence (O15068 whole entry): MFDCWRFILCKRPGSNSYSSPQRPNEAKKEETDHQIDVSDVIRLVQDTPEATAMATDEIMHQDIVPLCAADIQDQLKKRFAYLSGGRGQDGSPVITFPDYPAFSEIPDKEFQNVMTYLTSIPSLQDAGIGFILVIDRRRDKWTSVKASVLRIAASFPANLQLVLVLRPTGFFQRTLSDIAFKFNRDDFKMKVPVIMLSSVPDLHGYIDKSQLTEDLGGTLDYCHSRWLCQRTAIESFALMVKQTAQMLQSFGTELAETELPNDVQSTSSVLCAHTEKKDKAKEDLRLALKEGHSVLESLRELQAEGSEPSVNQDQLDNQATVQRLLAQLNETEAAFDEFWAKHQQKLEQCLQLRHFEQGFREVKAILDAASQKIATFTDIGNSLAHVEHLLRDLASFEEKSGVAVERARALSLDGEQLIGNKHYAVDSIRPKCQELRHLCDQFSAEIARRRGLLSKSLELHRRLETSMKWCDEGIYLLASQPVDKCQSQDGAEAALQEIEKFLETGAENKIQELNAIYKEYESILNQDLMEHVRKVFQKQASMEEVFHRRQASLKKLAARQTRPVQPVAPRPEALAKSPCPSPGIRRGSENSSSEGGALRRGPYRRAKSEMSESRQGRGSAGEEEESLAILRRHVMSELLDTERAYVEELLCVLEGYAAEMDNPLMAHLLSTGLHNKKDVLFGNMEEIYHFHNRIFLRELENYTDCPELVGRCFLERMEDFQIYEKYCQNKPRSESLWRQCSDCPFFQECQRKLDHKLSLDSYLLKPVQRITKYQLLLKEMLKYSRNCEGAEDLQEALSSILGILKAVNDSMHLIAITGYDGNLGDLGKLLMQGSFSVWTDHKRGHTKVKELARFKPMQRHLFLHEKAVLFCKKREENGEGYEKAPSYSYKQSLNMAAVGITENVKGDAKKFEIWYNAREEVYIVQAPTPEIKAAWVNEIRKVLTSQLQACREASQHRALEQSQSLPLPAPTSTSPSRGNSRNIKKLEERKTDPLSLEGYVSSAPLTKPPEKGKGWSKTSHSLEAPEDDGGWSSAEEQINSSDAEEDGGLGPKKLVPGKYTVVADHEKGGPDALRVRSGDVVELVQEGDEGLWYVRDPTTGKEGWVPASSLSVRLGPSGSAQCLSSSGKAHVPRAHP

[4] = target: T2, Son of sevenless homolog 1 (Homo sapiens) (UniProt Q07889); assay: Stabilization of N-terminal His10-tagged wild-type recombinant human SOS1 catalytic domain (564 to 1049 residues) expressed in Escherichia coli assessed as change in melting temperature at 100 uM with heating from 25 to 85 degreeC by thermal shift assay
T2 sequence (whole entry): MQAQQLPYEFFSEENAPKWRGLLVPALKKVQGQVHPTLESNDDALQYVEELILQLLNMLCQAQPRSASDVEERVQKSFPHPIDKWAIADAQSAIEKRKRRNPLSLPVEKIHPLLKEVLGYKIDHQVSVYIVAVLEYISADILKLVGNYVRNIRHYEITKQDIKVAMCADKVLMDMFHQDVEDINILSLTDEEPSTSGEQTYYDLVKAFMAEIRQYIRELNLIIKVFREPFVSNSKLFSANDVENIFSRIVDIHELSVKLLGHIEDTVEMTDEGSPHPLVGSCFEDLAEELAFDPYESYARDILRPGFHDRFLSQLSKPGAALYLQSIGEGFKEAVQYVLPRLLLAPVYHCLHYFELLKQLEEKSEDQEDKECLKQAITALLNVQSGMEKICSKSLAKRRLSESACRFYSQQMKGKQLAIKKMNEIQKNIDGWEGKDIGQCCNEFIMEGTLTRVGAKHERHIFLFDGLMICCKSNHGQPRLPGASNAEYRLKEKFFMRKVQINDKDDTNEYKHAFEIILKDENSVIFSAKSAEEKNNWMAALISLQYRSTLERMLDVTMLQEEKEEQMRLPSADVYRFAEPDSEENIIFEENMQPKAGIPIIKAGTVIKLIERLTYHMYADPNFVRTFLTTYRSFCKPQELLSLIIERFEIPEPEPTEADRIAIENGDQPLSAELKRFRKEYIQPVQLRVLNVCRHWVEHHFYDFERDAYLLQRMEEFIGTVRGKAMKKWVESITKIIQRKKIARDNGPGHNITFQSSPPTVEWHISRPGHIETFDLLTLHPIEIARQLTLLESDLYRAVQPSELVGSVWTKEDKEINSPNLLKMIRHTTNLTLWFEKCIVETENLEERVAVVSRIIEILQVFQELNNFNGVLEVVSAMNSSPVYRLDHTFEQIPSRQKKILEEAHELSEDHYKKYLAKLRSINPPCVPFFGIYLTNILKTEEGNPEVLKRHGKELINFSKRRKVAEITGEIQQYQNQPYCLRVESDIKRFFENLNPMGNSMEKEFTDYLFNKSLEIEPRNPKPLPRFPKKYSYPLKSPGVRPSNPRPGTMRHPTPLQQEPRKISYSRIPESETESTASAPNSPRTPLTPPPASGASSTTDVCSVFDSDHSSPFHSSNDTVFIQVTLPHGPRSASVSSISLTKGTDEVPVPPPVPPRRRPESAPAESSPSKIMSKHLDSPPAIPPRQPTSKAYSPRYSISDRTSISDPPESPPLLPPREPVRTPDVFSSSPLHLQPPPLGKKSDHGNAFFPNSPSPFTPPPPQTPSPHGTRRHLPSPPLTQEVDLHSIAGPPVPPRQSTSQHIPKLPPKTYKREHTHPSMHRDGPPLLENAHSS

[5] = target: Epidermal growth factor receptor (Homo sapiens, UniProt P00533); assay: Inhibition of human EGFR using biotin-aminohexyl-AEEEEYFELVAKKK as substrate preincubated for 15 mins followed by substrate/ATP addition measured after 20 mins by FRET assay
[6] = target: GTPase KRas (Homo sapiens) (UniProt P01116); assay: Stabilization of N-terminal His10-tagged wild-type recombinant human KRAS (1 to 169 residues) expressed in Escherichia coli assessed as change in melting temperature at 100 uM with heating from 25 to 85 degreeC by thermal shift assay
K562 [7] = assay: Antiproliferative activity against human K562 cells assessed as inhibition of cell viability incubated for 72 hrs by Cell Titer Glo assay; assay type: functional, cell-based; conditions: K562, 72 h
Summary of the method: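 K-562 cells (wild-type KRAS, sourced from ATCC) were tested for antiproliferative response.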

NCI-H358 = assay: Antiproliferative activity against human NCI-H358 cells assessed as inhibition of cell viability incubated for 72 hrs by Cell Titer Glo assay; assay type: functional, cell-based; conditions: NCI-H358, 72 h
Summary of the method: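 NCI-H358 cells (KRAS G12C mutant) were sourced from ATCC.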

[8] = test system: GTPase KRas (Homo sapiens), P01116 [G12C]; assay: Stabilization of N-terminal GST-tagged recombinant human KRAS G12C mutant (1 to 169 residues) expressed in Escherichia coli assessed as change in melting temperature at 100 uM with heating from 25 to 85 degreeC by thermal shift assay
THP-1 = assay: Antiproliferative activity against human THP-1 cells assessed as inhibition of cell viability incubated for 72 hrs by Cell Titer Glo assay; assay type: functional, cell-based
KG-1 = assay: Antiproliferative activity against human KG-1 cells assessed as inhibition of cell viability incubated for 72 hrs by Cell Titer Glo assay; assay type: functional, cell-based
K562 [9] = assay: Effect on total ERK level in human K562 cells incubated for 60 mins by HTRF analysis; assay type: functional, cell-based
Summary of the method: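 K-562 cells (wild-type KRAS) were sourced from ATCC. Cells were incubated with compound for 60 min, and total ERK was quantified alongside pERK.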

Calu-1 [10] = assay: Effect on total ERK level in human Calu-1 cells incubated for 24 hrs by HTRF analysis; assay type: functional, cell-based
Summary of the method: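 Calu-1 cells carry two KRAS G12C alleles and were sourced from CLS. Total and pERK levels were both analyzed after compound treatment.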

[11] = target: T2, Son of sevenless homolog 1 (Homo sapiens); assay: Inhibition of SOS1 in human Calu-1 cells assessed as pERK level incubated for 24 hrs by HTRF analysis relative to control; assay type: cell-based; parameters: scale not given: the % may be the effect or the level left

Structure (SMILES) | IC50 [1] [µM] | IC50 (Calu-1 [2]) [µM] | IC50 [3] [µM] | ΔTm [4] [°C] | IC50 [5] [µM] | ΔTm [6] [°C] | IC50 (K562 [7]) [µM] | IC50 (NCI-H358) [µM] | ΔTm [8] [°C] | Activity (THP-1) | Activity (KG-1) | Activity (K562 [9]) | Activity (Calu-1 [10]) | Activity [11] [%]
CNCc1ccccc1-c1csc(C(C)Nc2nc(C)nc3cc(OC)c(OC)cc23)c1 (centres undefined) | > 20 | 2.05 | > 20 | 2.96 | > 20 | -0.67 | 1.1 | 2.66 | -0.57 | Active | Active | inactive | inactive | –
C=CC(=O)N1CC(N2CCN(C(=O)CNc3cc(C4(C)CC4)c(Cl)cc3O)CC2)C1 | – | – | – | – | – | – | – | – | – | – | – | – | – | 50
